Seven molecules from ChEMBL document CHEMBL4325877, “Synthesis of novel benzbromarone derivatives designed to avoid metabolic activation” (Bioorg Med Chem Lett, 2018) can be followed below.

Some results are limits rather than exact numbers.

Series [1] deals with Hepatocyte. Nature of the series: Cytotoxicity in hepatocytes isolated from CYP activator dexamethasone-treated C57BL/6J mouse at 5 uM after 18 hrs by LDH assay relative to control. Type of series: ADME, cell-based. An outline of the steps: (§1)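 Hepatocytes from mice pretreated with dexamethasone to induce CYP enzymes; compounds at 1 or 5 µM. Cytotoxicity read as LDH release after drug exposure (text gives 16 hr, legend 18 hr). Values are averages of duplicate experiments.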

Series [2] can be described thus: Toxicity in liver microsomes isolated from CYP activator dexamethasone-treated Sprague-Dawley rat assessed as induction of mitochondrial permeability transition by measuring mitochondrial swelling at 50 uM measured after 30 mins in absence of NADPH. The arrangement: species or system Microsome. The conditions noted are these: 0.5 h. An outline of the steps:
(§2)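 Compound (50 µM) incubated with dexamethasone-treated rat liver microsomes at 37 °C, with or without NADPH, for 30 min. Isolated mitochondrial fraction then added. Swelling followed as absorbance change at 540 nm over time, and area over the curve integrated as the MPT index. Mean ± SD, n = 3.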
(Liver microsomes are a subcellular fraction often used to study metabolism.)

A short description of series [3]: Toxicity in liver microsomes isolated from CYP activator dexamethasone-treated Sprague-Dawley rat assessed as induction of mitochondrial permeability transition by measuring mitochondrial swelling at 50 uM measured after 30 mins in presence of NADPH. The following applies: 0.5 h. The arrangement: species or system Microsome. An outline of the steps: as §2
Series [4] deals with T1, Solute carrier family 22 member 12 (Homo sapiens, UniProt Q96S37).
T1 sequence (Q96S37 whole entry): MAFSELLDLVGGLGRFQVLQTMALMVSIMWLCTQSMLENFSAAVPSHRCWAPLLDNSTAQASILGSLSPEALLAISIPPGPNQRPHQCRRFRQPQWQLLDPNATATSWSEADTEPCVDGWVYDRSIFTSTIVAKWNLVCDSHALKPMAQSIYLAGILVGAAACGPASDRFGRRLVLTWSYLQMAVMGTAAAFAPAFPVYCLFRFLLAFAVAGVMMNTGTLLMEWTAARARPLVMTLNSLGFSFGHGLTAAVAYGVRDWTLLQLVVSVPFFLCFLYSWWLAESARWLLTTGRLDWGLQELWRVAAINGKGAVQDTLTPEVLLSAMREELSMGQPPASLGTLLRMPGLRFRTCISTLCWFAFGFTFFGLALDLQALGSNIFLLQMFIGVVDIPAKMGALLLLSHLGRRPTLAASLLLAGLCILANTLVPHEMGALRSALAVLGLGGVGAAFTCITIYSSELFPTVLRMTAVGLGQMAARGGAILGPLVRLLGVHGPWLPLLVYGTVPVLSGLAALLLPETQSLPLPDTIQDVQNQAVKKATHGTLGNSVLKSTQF
Nature of the series: Inhibition of human URAT1 expressed in HEK293 cells assessed as inhibition of [14C]-urate uptake at 10 uM after 2 mins by beta-scintillation counting analysis. Type of series: cell-based. The conditions noted are these: hek293, 2 min. An outline of the steps: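 HEK cells overexpressing hURAT1; uric acid uptake measured in presence of compound at 10 µM. Uptake expressed as percent of vehicle control (0.5% DMSO, no inhibitor). Mean ± SD, n = 4.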

For a further series, the target named is T2, URAT1 (SLC22A12) (Homo sapiens, UniProt Q96S37).
T2 sequence (Q96S37 whole entry): T1 sequence (Q96S37 whole entry)
The series can be described thus: Inhibition of human URAT1 expressed in HEK293 cells assessed as [14C]-urate uptake at 10 uM after 2 mins by beta-scintillation counting analysis relative to control. Type of series: cell-based. The following applies: HEK293 cells expressing human URAT1, probe [14C]-urate, read-out: Activity. Set-up: scale not given: the % may be the effect or the level left.

Series [5] has as its system Hepatocyte. Nature of the series: Cytotoxicity in hepatocytes isolated from CYP activator dexamethasone-treated C57BL/6J mouse at 1 uM after 18 hrs by LDH assay relative to control. Format: ADME, cell-based. An outline of the steps: as §1
Series [6] deals with Hepatocyte. Nature of the series: Cytotoxicity in hepatocytes isolated from CYP activator dexamethasone-treated C57BL/6J mouse after 18 hrs by LDH assay relative to control. Type of series: ADME, cell-based. The gist of the method: as §1

As for `CCc1oc2ccccc2c1C(=O)c1ccc(Br)c(O)c1`, the Activity is on record as less than 16% in the series with Hepatocyte [1], “Non-Toxic” in series [2] and “Non-Toxic” in series [3]. Moreover, the “inhibition (INH)” value in series [4] was “Active”.
In the case of `CCc1oc2ccccc2c1C(=O)c1cc(O)cc(Br)c1`, the Activity in the series with Hepatocyte [1] is less than 16%; in series [2], “Non-Toxic”; in series [3], “Non-Toxic”. Also, the “inhibition (INH)” value in series [4] was “Active”.
Consider `CCc1oc2ccccc2c1C(=O)c1cc(O)ccc1Br`, for which the Activity in the series with Hepatocyte [1] is recorded as less than 16%; in series [2], “Non-Toxic”; in series [3], “Non-Toxic”. In addition, the “inhibition (INH)” value in series [4] was “Active”.
`CCc1oc2ccccc2c1C(=O)c1cc(O)c(Br)cc1Br`: the Activity in the series with Hepatocyte [1] is recorded as less than 16%; in series [2] it was “Non-Toxic”; in series [3], “Non-Toxic”. Further, the “inhibition (INH)” value in series [4] is listed as “Active”.
For `CCc1oc2ccccc2c1C(=O)c1ccc(Br)c(O)c1Br`, the results for the Activity (in the series on Hepatocyte [1]; in series [2]; in series [3]) were less than 16%, “Non-Toxic” and “Non-Toxic”, respectively. Also, the “inhibition (INH)” value in series [4] was “Active”.
Regarding `CCc1oc2ccccc2c1C(=O)c1cccc(O)c1Br`, the Activity in the series with Hepatocyte [1] was less than 16%; in series [2], “Non-Toxic”; in series [3] it was “Non-Toxic”. Further, the “inhibition (INH)” value in series [4] was “Active”.
As to `CCc1oc2ccccc2c1C(=O)c1cc(Br)c(O)c(Br)c1` [BENZBROMARONE], the Activity with Hepatocyte [1] was 52%; in series [2], “Non-Toxic”; in series [3] it was “Toxic”; in the series with Hepatocyte [5], 27%; in the series with Hepatocyte [6], “Dose-dependent effect”. The activity at 2 min, 10 µM at URAT1 (SLC22A12) is less than 10%.
